According to article PMC4618194 (Nature chemical biology, 2015):

Columns and labels:
site IQ = conditions: without affecting energy metabolism; cited from earlier work
[1] = molecular target: site IIIQo of mitochondrial complex III (Rattus norvegicus, UniProt P00159+P20788); test: Endpoint H2O2 production assays; assay type: biochemical; conditions: dose-response in two ΔΨm and six H2O2 endpoint assays
Outline: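 Freshly isolated rat skeletal-muscle mitochondria, H2O2 read by Amplex UltraRed/HRP fluorescence. Site conditions: IIIQo, 0.5 or 5 mM succinate + 4 μM rotenone + 2.5 μM antimycin A; IQ, 5 mM succinate; IIF, 0.1 mM succinate + rotenone, antimycin A, 2 μM myxothiazol. Other assays: IF/matrix DH, glycerol phosphate (mGPDH), and two ΔΨm assays. 30-min endpoints normalised to DMSO and inhibitor controls, as % change.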

[2] = Mitochondrial respiration; assay type: biochemical, rat
Outline: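 Seahorse XF24 with 0.5–6 μg rat muscle mitochondrial protein per well, in MAS buffer with 0.3% BSA. Substrate: 5 mM succinate + 4 μM rotenone. State 2 measured with and without compound, then 5 mM ADP (state 3), then 1 μg/ml oligomycin (state 4o). Each compound tested at least three times per substrate.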

site IIIQo = conditions: cited from earlier work
[3] = cited from earlier work
HIF-1α = test: Hypoxia-induced HIF-1α accumulation; assay type: cell-based, human; conditions: HEK-293 cells, 3.5 h hypoxia; 2 μM
Outline: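 HEK-293 cells, 15,000/well, grown 48 h. Medium then swapped for medium pre-equilibrated overnight at 1% or atmospheric O2. Compounds, 100 μM CoCl2 or 2 μM myxothiazol were pre-equilibrated 1 h in that medium and added at the switch. 3.5 h at 1% O2. Cells rinsed in ice-cold PBS, lysed in Laemmli buffer, frozen −80°C. n = 3 biological replicates; one-way ANOVA.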

O=[N+]([O-])c1ccc(Oc2ccc(S(=O)(=O)NC3CCCCC3)cc2)cc1 [CN-POBS]
Electron leak to O2 at site IQ (site IQ): suppresses

C/C1=C\C[C@]2(C)C(=O)C(O)=C([C@H](C)CO)[C@H]2C/C=C(\C)[C@@H](O)CC/C(C)=C/CC1 [Terpestacin]
Selectivity for site IIIQo superoxide production [1]: not selective
Effect on mitochondrial respiration / oxidative phosphorylation ([2]; 10 – 30 μM, succinate plus rotenone): evidence of uncoupling and inhibition of oxidative phosphorylation
Site IIIQo ROS production and hypoxic signaling (site IIIQo; without altering basal respiration): inhibited
Effect on mitochondrial polarization [3]: depolarizes

CCCCCC[C@H]1C(=O)O[C@H](C)[C@H](NC(=O)c2cccc(NC=O)c2O)C(=O)O[C@@H](C)[C@@H]1OC(=O)CC(C)C [antimycin A]
HIF-1α induction during hypoxia (site IIIQo): increased
ROS production during hypoxia (site IIIQo): increased

CO/C(=C/C(N)=O)[C@H](C)[C@H](/C=C/c1csc(-c2csc([C@@H](C)/C=C/C=C/C(C)C)n2)n1)OC [myxothiazol]
Effect on mitochondrial respiration ([2]; 0.08 μM (5x IC50 against site IIIQo), succinate and rotenone): potent effect
Effect on HIF-1α stabilization (HIF-1α): prevented HIF-1α stabilization
HIF-1α induction during hypoxia (site IIIQo): blocked
ROS production during hypoxia (site IIIQo): decreased
